{
  "source": "paper PMC3182445",
  "about": "(The Journal of General Physiology, 2011)",
  "key": {"[1]": {"target": "T1, rat P2X7R (Rattus norvegicus, UniProt Q64663)", "T1 sequence (Q64663 1-595)": "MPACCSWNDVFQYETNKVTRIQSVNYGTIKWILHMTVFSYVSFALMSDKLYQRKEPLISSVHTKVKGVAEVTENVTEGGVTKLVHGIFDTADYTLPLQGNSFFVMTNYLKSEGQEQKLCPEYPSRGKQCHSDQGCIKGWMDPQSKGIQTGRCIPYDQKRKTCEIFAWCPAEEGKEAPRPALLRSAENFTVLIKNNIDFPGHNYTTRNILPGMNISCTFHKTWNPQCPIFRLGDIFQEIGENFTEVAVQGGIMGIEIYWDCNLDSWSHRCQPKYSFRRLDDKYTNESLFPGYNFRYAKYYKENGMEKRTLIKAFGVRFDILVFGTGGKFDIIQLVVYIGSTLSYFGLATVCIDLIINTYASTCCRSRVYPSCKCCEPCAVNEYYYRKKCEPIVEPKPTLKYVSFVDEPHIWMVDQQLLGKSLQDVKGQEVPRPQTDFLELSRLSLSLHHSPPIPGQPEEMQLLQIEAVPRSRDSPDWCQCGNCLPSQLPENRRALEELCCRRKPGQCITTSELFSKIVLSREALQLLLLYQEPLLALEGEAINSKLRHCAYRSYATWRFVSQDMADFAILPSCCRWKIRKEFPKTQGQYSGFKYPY", "assay_type": "cell-based"}, "[2]": {"assay": "Free calcium concentration in bath medium by calcium ion selective electrode", "assay_type": "physicochemical", "conditions": "agonist concentrations above 100 µM; Mg^2+-free buffer, Ca^2+ fixed at 950 µM", "method_in_brief": "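Free Ca2+ read with a Ca2+-selective electrode. Mg2+-free buffer: 147 mM NaCl, 3 mM KCl, 10 mM glucose, 10 mM HEPES, pH 7.35, with 0.95 mM Ca2+. ATP or BzATP at 0, 1, 3.2, 10, 32, 100 and 320 µM, diluted from 10 mM aqueous stocks. Millivolt readings converted using a semilogarithmic standard curve. Means of three experiments.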"}, "[3]": {"test_system": "rP2X7R-H130A mutant", "assay_type": "cell-based, rat", "conditions": "100 µM BzATP; 10 mM Ca^2+ vs Ca^2+-deficient medium", "method_in_brief": "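Rat P2X7R-H130A mutant transfected into HEK293 cells (2 µg DNA, Lipofectamine 2000, serum-free Opti-MEM 4.5 h, then 24–48 h), replated 2–10 h, EGFP-positive cells chosen. Whole-cell patch clamp at room temperature, −60 mV hold. Pipette: 145 mM NaCl, 10 mM EGTA, 10 mM HEPES, pH 7.35. Bath: Krebs-Ringer-like, 1 mM MgCl2, pH 7.35. 100 µM BzATP given in Ca2+-deficient or 10 mM Ca2+ medium. Four experiments, mean ± SEM.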"}},
  "note": "Like-named read-outs stand apart in the source and are kept apart here.",
  "data": [
    {"compound": "Clc1cccc(-c2nnnn2Cc2cccnc2)c1Cl", "note": "[A438079]", "values": [
      {"measurement": "time for effect on receptor deactivation", "setting": "[1]; 100 µM A438079 applied during washout of 100 µM BzATP, Ca^2+-containing and Ca^2+-deficient medium", "result": "~0.8", "unit": "s"},
      {"measurement": "potency relative to ATP", "setting": "[1]; higher potency than ATP at rat receptor", "result": "~3,000 fold"},
      {"measurement": "potency relative to BzATP", "setting": "[1]; higher potency than BzATP at rat receptor", "result": 200, "unit": "fold"},
      {"measurement": "current generated when applied alone", "setting": "[1]; no agonist, unpublished data", "result": "did not generate any current"},
      {"measurement": "IC50", "setting": "[1]; read-out: IC50, inhibition of current, cells stimulated with 32 µM BzATP", "result": "~300", "unit": "nM"},
      {"measurement": "IC50", "setting": "[1]; read-out: IC50, reduction of peak amplitude of current, applied together with 3.2 mM ATP, estimated", "result": "~1000", "unit": "nM"}
    ]},
    {"compound": "2’(3′)-O-4-benzoylbenzoyl)ATP [BzATP]", "values": [
      {"measurement": "free Ca^2+ concentration in presence of BzATP relative to ATP (higher)", "setting": "[2]", "result": "2–3%"}
    ]},
    {"compound": "[Ca+2]", "note": "[Ca^2+, calcium]", "values": [
      {"measurement": "rightward shift in agonist (ATP, BzATP) dose-response", "setting": "[1]; naive receptors, 2-mM Ca^2+-containing vs Ca^2+-deficient medium, 1 mM Mg^2+", "result": "~0.5", "unit": "log units"},
      {"measurement": "decrease in the peak amplitude of current", "setting": "[3]", "result": 15, "unit": "fold"}
    ]}
  ]
}
